Data on 13 molecules can be found in ChEMBL document CHEMBL4765308, “N-alkylpiperidine carbamates as potential anti-Alzheimer's agents” (Eur J Med Chem, 2020).

Counter-ions that a name gives are not always drawn. The source made the active and inactive calls. The calls are words filed in the database; no cut-off is given here.

The target in data set [1] is T1, Amine oxidase [flavin-containing] B (Homo sapiens, UniProt P27338).
T1 sequence (P27338 whole entry): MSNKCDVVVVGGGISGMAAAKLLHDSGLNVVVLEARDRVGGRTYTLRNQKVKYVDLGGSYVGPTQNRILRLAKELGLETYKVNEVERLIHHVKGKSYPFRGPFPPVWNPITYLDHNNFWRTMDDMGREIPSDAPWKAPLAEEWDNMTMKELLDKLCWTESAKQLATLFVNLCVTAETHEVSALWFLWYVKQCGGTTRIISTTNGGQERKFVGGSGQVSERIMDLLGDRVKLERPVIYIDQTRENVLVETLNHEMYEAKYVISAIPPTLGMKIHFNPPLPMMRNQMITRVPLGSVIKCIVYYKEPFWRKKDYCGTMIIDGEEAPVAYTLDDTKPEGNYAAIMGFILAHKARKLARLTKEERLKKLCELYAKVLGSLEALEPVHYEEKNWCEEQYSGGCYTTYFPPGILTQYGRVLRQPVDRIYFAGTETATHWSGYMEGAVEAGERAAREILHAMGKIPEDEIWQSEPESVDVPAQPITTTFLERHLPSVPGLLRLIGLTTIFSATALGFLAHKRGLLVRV
In words: Inhibition of human recombinant microsomal MAO-B expressed in baculovirus-infected BTI-TN-5B1-4 cells assessed as inhibition of H2O2 production using p-tyramine as substrate preincubated for 15 mins followed by substrate addition by Amplex Red reagent based fluorescence analysis. An outline of the steps: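 Recombinant human MAO-A or MAO-B (insect-cell microsomes) preincubated with compound 15 min at 37 °C in 50 mM sodium phosphate, pH 7.4, 0.05% Triton X-114. Reaction started with 1 mM p-tyramine, 250 µM Amplex Red and 2 U/mL HRP (final concentrations). Resorufin fluorescence (ex 530/em 590 nm) followed for 20 min at 37 °C, duplicates. Blank-corrected residual activity; IC50 from a four-parameter Hill fit.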

Data set [2] concerns the target T2, Acetylcholinesterase (Homo sapiens, UniProt P22303). In words: Inhibition of human AChE using acetylthiocholine iodide as substrate preincubated with enzyme for 30 mins followed by substrate addition by Ellman's method.
Data set [3] concerns the target T3, Cholinesterase (Homo sapiens, UniProt P06276). In words: Inhibition of human BuchE using butyrylthiocholine iodide as substrate preincubated for 30 mins followed by substrate addition by Ellman's method.
For the next data set, the species on record is Homo sapiens. In words: Inhibition of HFIP-pretreated human amyloid beta (1 to 42) self aggregation at 10 uM incubated for 36 to 48 hrs by thioflavin-T based fluorescence method relative to control. Conditions: time 36-48 hrs. An outline of the steps:
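HFIP-pretreated Aβ1-42 (1.5 µM) incubated with compound (10 µM) and thioflavin-T (10 µM final) at room temperature with continuous shaking for 36–48 h. Fluorescence (ex 440/em 490 nm) read every 3 min. Percent inhibition compared with Aβ + DMSO control, run in quadruplicate. Three independent experiments, mean ± SD, one-way ANOVA with Bonferroni test.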

Data set [4] concerns SH-SY5Y. The data set is described as follows: Cytotoxicity against human SH-SY5Y cells at 20 uM incubated for 48 hrs […]. Format: cell-based.
In a further data set the test system is HepG2. In words: Cytotoxicity against human HepG2 cells at 50 uM incubated for 48 hrs […]. Format: cell-based. Conditions: hepg2, 48 h.
Data set [5] has as its target T4, Amine oxidase [flavin-containing] A (Homo sapiens, UniProt P21397).
T4 sequence (P21397 whole entry): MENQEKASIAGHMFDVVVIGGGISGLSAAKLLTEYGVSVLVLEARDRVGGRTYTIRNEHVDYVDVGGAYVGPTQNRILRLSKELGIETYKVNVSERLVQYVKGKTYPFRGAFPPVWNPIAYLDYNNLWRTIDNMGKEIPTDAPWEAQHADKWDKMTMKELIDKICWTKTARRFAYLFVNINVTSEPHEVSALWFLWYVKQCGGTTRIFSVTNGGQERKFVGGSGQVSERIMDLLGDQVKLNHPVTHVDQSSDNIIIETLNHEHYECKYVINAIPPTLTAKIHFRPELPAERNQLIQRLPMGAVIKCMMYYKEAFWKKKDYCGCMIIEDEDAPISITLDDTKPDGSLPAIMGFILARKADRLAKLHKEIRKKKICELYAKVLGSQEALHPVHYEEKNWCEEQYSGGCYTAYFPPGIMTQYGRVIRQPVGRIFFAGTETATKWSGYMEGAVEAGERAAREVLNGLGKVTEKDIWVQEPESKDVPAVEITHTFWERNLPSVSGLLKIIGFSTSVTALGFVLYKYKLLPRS
In words: Inhibition of human recombinant microsomal MAO-A expressed in baculovirus-infected BTI-TN-5B1-4 cells assessed as inhibition of H2O2 production using p-tyramine as substrate preincubated for 15 mins followed by substrate addition by Amplex Red reagent based fluorescence analysis.

The target of data set [6] is T2, Acetylcholinesterase. The data set is described as follows: Reversible inhibition of human AChE using acetylthiocholine iodide as substrate preincubated with enzyme at 10XIC50 for 30 mins followed by substrate addition and measured for 5 mins by Ellman's method. Conditions: time 35.0 min.
Data set [7] addresses T3, Cholinesterase. The data set is described as follows: Reversible inhibition of human BuChE using butyrylthiocholine iodide as substrate preincubated with enzyme at 10XIC50 for 30 mins followed by substrate addition and measured for 5 mins by Ellman's method. Conditions: time 35.0 min. (Ellman's reagent forms a yellow product with free thiols.)
The target of data set [8] is T2, Acetylcholinesterase. The data set is described as follows: Non-time dependent inhibition of human AChE using acetylthiocholine iodide as substrate preincubated with enzyme for 15 to 60 mins followed by substrate addition by Ellman's method. To be noted: time 15-60 min.
Data set [9] has as its target T3, Cholinesterase. In words: Non-time dependent inhibition of human BuChE using butyrylthiocholine iodide as substrate preincubated with enzyme for 15 to 60 mins followed by substrate addition by Ellman's method. Conditions: time 15-60 min.
In data set [10] the test system is SH-SY5Y. In words: Neuroprotective activity against human SH-SY5Y cells assessed as reduction in amyloid beta(1 to 42)-induced cell death at 20 uM measured after 48 hrs by Annexin-V APC/7-AAD staining based flow cytometric analysis. Format: functional. An outline of the steps: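 Aβ1-42 (5 µM) pre-aggregated 24 h at 37 °C in reduced-serum medium, with or without compound (20 µM). SH-SY5Y cells (2×10^4/well) treated the next day for 48 h, then washed in cold PBS and stained with 7-AAD (2 µg/mL, 10 min, room temperature). Percent 7-AAD-positive cells by flow cytometry, relative to control. At least two independent assays in duplicate; ANOVA with t-test.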
A general note: A flow cytometer gives signals particle by particle.

Data set [11] concerns the target T1, Amine oxidase [flavin-containing] B. The data set is described as follows: Time dependent inhibition human recombinant microsomal MAO-B expressed in baculovirus-infected BTI-TN-5B1-4 cells assessed as inhibition of H2O2 production using p-tyramine as substrate preincubated with enzyme for 5 to 15 mins followed by substrate addition by Amplex Red reagent based fluorescence analysis. Conditions: time 5-15 min.

The test system of data set [12] is SH-SY5Y. The data set is described as follows: Reduction in amyloid beta (1 to 42) aggregates in human SH-SY5Y cells at 20 uM incubated for 48 hrs by DAPI stain based immunofluorescence staining analysis. Format: functional, cell-based. The method in brief: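 SH-SY5Y cells on coverslips treated for 48 h with preincubated Aβ1-42 (5 µM) in reduced-serum medium, with or without compound (20 µM). Fixed in 5% formalin, permeabilized with 0.5% Tween 20 and blocked with 3% BSA. Stained with rabbit anti-amyloid fibril LOC antibody (1:1000, 2 h) and Alexa 488 secondary (1.5 h). DAPI-mounted and imaged by confocal microscopy (63× oil).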

For orientation: IC50 means the concentration at which inhibition is half-maximal. The inhibition is the change of the read-out against control, counted positive when it falls.

T2 sequence (P22303 whole entry): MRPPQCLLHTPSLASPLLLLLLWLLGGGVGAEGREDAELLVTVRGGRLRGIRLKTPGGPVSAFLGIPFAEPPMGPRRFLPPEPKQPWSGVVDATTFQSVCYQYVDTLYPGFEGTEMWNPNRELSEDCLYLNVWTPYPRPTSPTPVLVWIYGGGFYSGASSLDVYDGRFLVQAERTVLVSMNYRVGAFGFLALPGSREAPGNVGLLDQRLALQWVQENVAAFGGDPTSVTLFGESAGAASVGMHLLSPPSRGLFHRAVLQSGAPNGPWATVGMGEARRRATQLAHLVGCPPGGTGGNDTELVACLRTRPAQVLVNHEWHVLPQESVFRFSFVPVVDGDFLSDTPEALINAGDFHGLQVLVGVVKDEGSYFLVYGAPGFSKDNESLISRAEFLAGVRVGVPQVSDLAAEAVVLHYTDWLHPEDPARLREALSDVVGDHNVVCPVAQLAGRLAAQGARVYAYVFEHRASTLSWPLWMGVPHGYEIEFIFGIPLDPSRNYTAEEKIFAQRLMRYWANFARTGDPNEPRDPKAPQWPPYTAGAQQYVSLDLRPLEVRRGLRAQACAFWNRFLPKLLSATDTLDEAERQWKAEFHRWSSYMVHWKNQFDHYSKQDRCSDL
T3 sequence (P06276 whole entry): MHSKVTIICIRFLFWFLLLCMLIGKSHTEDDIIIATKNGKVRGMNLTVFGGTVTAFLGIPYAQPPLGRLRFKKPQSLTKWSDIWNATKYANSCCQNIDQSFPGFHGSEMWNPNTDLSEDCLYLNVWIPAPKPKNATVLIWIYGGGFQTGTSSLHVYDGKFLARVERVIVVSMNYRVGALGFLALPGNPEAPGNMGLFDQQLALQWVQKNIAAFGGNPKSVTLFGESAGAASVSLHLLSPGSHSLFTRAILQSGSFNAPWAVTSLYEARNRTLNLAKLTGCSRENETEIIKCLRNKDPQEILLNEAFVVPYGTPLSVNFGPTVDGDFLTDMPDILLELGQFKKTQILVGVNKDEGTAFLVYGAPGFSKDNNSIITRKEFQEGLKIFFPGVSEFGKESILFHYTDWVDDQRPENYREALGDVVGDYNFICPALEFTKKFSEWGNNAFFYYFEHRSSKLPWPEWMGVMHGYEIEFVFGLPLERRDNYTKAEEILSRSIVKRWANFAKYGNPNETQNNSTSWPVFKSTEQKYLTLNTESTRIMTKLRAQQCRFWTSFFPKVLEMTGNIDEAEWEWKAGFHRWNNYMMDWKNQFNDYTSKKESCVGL

With `O=C(Nc1ccccc1)OC1CCCN(C2Cc3ccccc3C2)C1` (stereo not drawn), the IC50 in [1] was over 100 µM; against Acetylcholinesterase [2] it was over 100 µM; against Cholinesterase [3], 0.0645 µM; in data set [5], over 100 µM. Also, in the data set listed under Homo sapiens, the inhibition is under 20%. The Activity entry in the data set on SH-SY5Y [4] and in the data set on HepG2 was “Non-Toxic” in each case. In addition, the inhibition result on Acetylcholinesterase [6], on Cholinesterase [7], on Acetylcholinesterase [8] and on Cholinesterase [9] was “Active” each time.

Regarding `O=C(Nc1ccccc1)OCC1CCN(Cc2ccccc2)CC1`, the IC50 in data set [1] was 26.1 µM; on Acetylcholinesterase [2], 7.31 µM; at Cholinesterase [3], 0.555 µM; in data set [5], over 100 µM. In the data set filed under Homo sapiens, the inhibition was under 20%. Moreover, the Activity entry in the data set with SH-SY5Y [4] and in the data set with HepG2 was “Non-Toxic” each time. Moreover, in the data set on SH-SY5Y [10], the outcome was Active. The inhibition result on Acetylcholinesterase [6], at Cholinesterase [7], on Acetylcholinesterase [8] and at Cholinesterase [9] was “Active” in each case. Further, in [11], the “inhibition (INH)” value was “Not Active”. In the data set on SH-SY5Y [12], the inhibition result is “inactive”.

Turning to `Oc1ccc(/C=C/c2cc(O)cc(O)c2)cc1`, the inhibition in the data set listed under Homo sapiens was 86.6%.

As to `CC(C)c1ccc(NC(=O)OCC2CCN(Cc3ccccc3)CC2)cc1`, the IC50 in data set [1] was over 100 µM; against Acetylcholinesterase [2], 2.25 µM; against Cholinesterase [3] it was 0.809 µM; in [5], over 100 µM. In the data set listed under Homo sapiens, the inhibition was under 20%. Besides, the Activity result in the data set with SH-SY5Y [4] and with HepG2 was “Non-Toxic” throughout. Further, the inhibition entry at Acetylcholinesterase [6], on Cholinesterase [7], at Acetylcholinesterase [8] and on Cholinesterase [9] was “Active” each time.

Consider `COc1cc2c(cc1OC)C(=O)C(CC1CCN(Cc3ccccc3)CC1)C2` (stereo not drawn), for which, in the data set filed under Homo sapiens, the inhibition is under 20%.

Consider `CCN(C)C(=O)Oc1cccc([C@H](C)N(C)C)c1` [RIVASTIGMINE TARTRATE], for which the IC50 in data set [1] was over 100 µM. Also, the inhibition in the data set listed under Homo sapiens is under 20%.

For `O=C(Nc1ccccc1)OC1CCCN(Cc2ccccc2)C1` (stereo not drawn), the IC50 was 33.3 µM in data set [1], over 100 µM against Acetylcholinesterase [2], 0.46 µM on Cholinesterase [3] and over 100 µM in data set [5].

For the molecule `C#CCN1CCC(OC(=O)Nc2ccc(C(C)C)cc2)CC1`, the half-inhibitory concentration (IC50) in data set [1] is 0.178 µM; on Acetylcholinesterase [2], over 100 µM; against Cholinesterase [3], over 100 µM; in data set [5], over 100 µM. Further, in the data set filed under Homo sapiens, the inhibition worked out at 25.7%. For the same molecule, the Activity entry in the data set on SH-SY5Y [4] and with HepG2 was “Non-Toxic” each time. The outcome with SH-SY5Y [10] was Active. The “inhibition (INH)” value in data set [11] is reported as “Active”. Further, in the data set on SH-SY5Y [12], the inhibition entry is “Active”.

For `CCN(C)C(=O)OC1CCN(Cc2ccccc2)CC1`, the half-inhibitory concentration (IC50) (in data set [1]; against Acetylcholinesterase [2]; at Cholinesterase [3]; in data set [5]) was over 100 µM throughout.

Turning to `C#CCN[C@@H]1CCc2ccccc21` [RASAGILINE MESYLATE], the IC50 against Acetylcholinesterase [2] and on Cholinesterase [3] was over 100 µM each time. Besides, the inhibition in the data set filed under Homo sapiens is under 20%.

As for `OC1CCN(C2Cc3ccccc3C2)CC1`, the half-inhibitory concentration (IC50) (in [1]; at Acetylcholinesterase [2]; against Cholinesterase [3]; in [5]) was over 100 µM in each case.

Consider `CCN(C)C(=O)OC1CCCN(C2Cc3ccccc3C2)C1` (stereo not drawn), for which the IC50 is over 100 µM in data set [1], over 100 µM against Acetylcholinesterase [2], 9.69 µM against Cholinesterase [3] and over 100 µM in data set [5].

With `C#CCN1CCCC(OC(=O)N(C)CC)C1` (stereo not drawn), the IC50 (in [1]; at Acetylcholinesterase [2]; against Cholinesterase [3]; in [5]) was over 100 µM each time.
